Measurements published in ChEMBL document CHEMBL4831480, “Identification of First-in-Class Inhibitors of Kallikrein-Related Peptidase 6 That Promote Oligodendrocyte Differentiation” (J Med Chem, 2021).

Assays:
[1] = biological target: Tissue-type plasminogen activator (Homo sapiens) (UniProt P00750); experiment: Inhibition of tPA (unknown origin) assessed as inhibition of release of AMC fluorescent product using Z-GGR-AMC as substrate at 10 uM incubated for 30 mins by microplate reader relative to control
How it was run: (§1)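 Each inhibitor at 10 μM was preincubated 15 min at 37 °C with the protease at an optimized concentration in its own buffer. Reaction started with AMC substrate: Ac-VDVAD-AMC 25 μM (caspase-2), Ac-DEVD-AMC 10 μM (caspase-3), Ac-VEID-AMC 100 μM (caspase-6), Z-LR-AMC 50 μM (cathepsin L), Z-GGR-AMC 100 μM (tPA). Read for 30 min at 37 °C; % inhibition from initial rates versus DMSO; 3 independent experiments.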

[2] = biological target: Kallikrein-1 (Homo sapiens, UniProt P06870); experiment: Inhibition of KLK1 (unknown origin) assessed as release of AMC fluorescent product using H-PFR-AMC as substrate incubated for 30 mins by microplate reader
[3] = biological target: T1, Caspase-2 (Homo sapiens) (UniProt P42575); experiment: Inhibition of Caspase-2 (unknown origin) assessed as inhibition of release of AMC fluorescent product using Ac-VDVAD-AMC as substrate at 10 uM incubated for 30 mins by microplate reader relative to control; how it was run: as §1
T1 sequence (whole entry): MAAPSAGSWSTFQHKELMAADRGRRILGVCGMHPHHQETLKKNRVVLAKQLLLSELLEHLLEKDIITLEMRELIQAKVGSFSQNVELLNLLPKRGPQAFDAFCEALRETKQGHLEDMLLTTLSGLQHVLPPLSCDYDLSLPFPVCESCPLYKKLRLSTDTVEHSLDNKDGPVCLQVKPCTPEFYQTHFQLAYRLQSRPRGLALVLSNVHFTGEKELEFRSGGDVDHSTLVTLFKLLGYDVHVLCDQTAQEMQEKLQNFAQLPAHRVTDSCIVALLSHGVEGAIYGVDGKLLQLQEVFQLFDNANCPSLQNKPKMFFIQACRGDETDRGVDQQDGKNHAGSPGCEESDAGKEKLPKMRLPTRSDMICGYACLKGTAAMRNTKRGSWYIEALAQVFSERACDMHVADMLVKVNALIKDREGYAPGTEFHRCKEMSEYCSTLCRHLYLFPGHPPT

[4] = biological target: Kallikrein-5 (Homo sapiens) (UniProt Q9Y337); experiment: Inhibition of KLK5 (unknown origin) assessed as inhibition of release of AMC fluorescent product using H-VPR-AMC as substrate at 10 uM incubated for 30 mins by microplate reader relative to control
[5] = biological target: Kallikrein-4 (Homo sapiens) (UniProt Q9Y5K2); experiment: Inhibition of KLK4 (unknown origin) assessed as inhibition of release of AMC fluorescent product using H-VPR-AMC as substrate at 10 uM incubated for 30 mins by microplate reader relative to control
[6] = biological target: T2, Kallikrein-14 (Homo sapiens) (UniProt Q9P0G3); experiment: Inhibition of KLK14 (unknown origin) assessed as inhibition of release of AMC fluorescent product using H-VPR-AMC as substrate at 10 uM incubated for 30 mins by microplate reader relative to control
T2 sequence (whole entry): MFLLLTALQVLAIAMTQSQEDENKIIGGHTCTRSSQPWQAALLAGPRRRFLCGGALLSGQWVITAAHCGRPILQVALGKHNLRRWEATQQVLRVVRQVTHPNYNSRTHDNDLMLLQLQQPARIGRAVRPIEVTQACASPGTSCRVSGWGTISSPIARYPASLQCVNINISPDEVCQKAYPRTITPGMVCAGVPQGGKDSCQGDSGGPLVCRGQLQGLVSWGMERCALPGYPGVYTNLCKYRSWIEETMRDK

[7] = biological target: Plasminogen (Homo sapiens, UniProt P00747); experiment: Inhibition of plasmin (unknown origin) assessed as release of AMC fluorescent product using Boc-QAR-AMC as substrate incubated for 30 mins by microplate reader
[8] = species on record: Homo sapiens; experiment: Inhibition of Matriptase (unknown origin) assessed as inhibition of release of AMC fluorescent product using […] as substrate at 10 uM incubated for 30 mins by microplate reader relative to control
[9] = biological target: Procathepsin L (Homo sapiens) (UniProt P07711); experiment: Inhibition of Cathepsin L (unknown origin) assessed as inhibition of release of AMC fluorescent product using Z-LR-AMC as substrate at 10 uM incubated for 30 mins by microplate reader relative to control; how it was run: as §1
[10] = biological target: T3, Kallikrein-11 (Homo sapiens) (UniProt Q9UBX7); experiment: Inhibition of KLK11 (unknown origin) assessed as inhibition of release of AMC fluorescent product using Boc-QAR-AMC as substrate at 10 uM incubated for 30 mins by microplate reader relative to control
T3 sequence (whole entry): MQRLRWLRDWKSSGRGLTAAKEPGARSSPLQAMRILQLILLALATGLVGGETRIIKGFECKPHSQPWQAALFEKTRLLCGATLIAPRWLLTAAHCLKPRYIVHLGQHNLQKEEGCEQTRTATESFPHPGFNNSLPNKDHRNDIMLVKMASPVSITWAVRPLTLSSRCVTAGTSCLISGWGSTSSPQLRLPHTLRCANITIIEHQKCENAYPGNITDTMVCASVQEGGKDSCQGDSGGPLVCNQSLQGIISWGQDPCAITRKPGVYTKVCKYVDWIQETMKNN

[11] = biological target: T4, Caspase-3 (Homo sapiens) (UniProt P42574); experiment: Inhibition of Caspase-3 (unknown origin) assessed as inhibition of release of AMC fluorescent product using Ac-DEVD-AMC as substrate at 10 uM incubated for 30 mins by microplate reader relative to control; how it was run: as §1
T4 sequence (whole entry): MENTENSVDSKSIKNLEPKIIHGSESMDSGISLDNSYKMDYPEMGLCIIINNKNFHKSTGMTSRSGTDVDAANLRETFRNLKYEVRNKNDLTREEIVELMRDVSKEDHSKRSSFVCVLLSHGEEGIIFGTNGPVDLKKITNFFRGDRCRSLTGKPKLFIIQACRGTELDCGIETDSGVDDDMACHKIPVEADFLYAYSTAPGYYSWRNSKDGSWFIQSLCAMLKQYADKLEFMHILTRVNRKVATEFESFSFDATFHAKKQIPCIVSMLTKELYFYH

[12] = biological target: T5, Caspase-6 (Homo sapiens) (UniProt P55212); experiment: Inhibition of Caspase-6 (unknown origin) assessed as inhibition of release of AMC fluorescent product using Ac-VEID-AMC as substrate at 10 uM incubated for 30 mins by microplate reader relative to control; how it was run: as §1
T5 sequence (whole entry): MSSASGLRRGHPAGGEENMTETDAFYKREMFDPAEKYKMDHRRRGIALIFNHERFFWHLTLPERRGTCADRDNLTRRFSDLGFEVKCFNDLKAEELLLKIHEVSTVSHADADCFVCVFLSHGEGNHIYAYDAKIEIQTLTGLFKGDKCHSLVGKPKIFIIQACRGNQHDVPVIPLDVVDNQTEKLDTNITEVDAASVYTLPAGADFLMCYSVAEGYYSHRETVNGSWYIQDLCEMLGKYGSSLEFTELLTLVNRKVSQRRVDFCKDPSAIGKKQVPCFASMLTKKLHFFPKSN

Chain of Kallikrein-5 (Homo sapiens) (Q9Y337 whole entry): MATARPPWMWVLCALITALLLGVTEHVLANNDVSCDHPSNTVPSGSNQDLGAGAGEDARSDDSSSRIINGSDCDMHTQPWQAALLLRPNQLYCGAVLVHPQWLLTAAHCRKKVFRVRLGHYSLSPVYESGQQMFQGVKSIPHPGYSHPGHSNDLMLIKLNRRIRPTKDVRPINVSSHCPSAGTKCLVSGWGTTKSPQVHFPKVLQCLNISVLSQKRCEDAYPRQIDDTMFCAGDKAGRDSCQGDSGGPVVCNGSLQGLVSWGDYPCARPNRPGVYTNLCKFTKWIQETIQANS
Chain of Kallikrein-1 (P06870 whole entry): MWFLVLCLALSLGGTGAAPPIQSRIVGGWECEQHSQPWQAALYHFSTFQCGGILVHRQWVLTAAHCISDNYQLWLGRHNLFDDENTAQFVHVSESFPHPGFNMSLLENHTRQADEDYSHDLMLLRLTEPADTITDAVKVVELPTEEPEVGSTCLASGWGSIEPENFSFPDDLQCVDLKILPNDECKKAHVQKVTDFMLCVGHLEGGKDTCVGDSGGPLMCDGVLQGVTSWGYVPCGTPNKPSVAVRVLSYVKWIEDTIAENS
Chain of Procathepsin L (Homo sapiens) (P07711 114-333 limits assumed): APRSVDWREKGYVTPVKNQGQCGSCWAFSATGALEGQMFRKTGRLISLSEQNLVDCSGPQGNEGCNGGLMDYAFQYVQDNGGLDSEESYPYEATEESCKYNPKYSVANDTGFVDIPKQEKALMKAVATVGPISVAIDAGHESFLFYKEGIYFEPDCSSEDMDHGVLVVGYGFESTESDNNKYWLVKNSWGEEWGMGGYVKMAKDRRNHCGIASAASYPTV
Chain of Tissue-type plasminogen activator (Homo sapiens) (P00750 36-562 limits assumed): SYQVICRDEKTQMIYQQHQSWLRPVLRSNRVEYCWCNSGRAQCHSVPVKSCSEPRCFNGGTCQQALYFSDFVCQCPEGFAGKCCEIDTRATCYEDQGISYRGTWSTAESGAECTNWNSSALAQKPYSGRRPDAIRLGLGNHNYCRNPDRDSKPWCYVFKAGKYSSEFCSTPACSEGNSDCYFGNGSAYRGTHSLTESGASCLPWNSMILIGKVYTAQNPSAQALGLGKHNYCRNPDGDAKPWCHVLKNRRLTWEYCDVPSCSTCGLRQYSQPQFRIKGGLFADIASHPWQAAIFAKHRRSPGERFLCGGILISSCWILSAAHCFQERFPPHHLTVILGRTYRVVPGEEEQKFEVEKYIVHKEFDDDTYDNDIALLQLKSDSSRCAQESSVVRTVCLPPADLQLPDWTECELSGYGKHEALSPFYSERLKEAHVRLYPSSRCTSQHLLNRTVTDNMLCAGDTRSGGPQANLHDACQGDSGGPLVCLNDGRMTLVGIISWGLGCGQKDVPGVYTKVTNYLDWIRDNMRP
Chain of Plasminogen (P00747 97-580 limits assumed): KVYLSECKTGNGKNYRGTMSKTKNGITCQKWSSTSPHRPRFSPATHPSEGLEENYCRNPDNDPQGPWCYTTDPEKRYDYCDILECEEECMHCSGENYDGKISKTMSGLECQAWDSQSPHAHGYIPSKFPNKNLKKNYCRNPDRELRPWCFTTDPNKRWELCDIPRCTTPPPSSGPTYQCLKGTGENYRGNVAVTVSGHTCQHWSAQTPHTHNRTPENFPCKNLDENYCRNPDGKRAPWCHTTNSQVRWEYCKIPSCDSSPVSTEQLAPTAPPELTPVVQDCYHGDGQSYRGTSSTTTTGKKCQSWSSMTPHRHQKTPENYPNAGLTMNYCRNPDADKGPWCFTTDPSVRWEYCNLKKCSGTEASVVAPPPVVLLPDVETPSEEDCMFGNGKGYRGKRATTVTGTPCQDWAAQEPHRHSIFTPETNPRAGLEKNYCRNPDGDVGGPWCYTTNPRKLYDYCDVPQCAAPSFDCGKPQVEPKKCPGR
Chain of Plasminogen (P00747 581-810 limits assumed): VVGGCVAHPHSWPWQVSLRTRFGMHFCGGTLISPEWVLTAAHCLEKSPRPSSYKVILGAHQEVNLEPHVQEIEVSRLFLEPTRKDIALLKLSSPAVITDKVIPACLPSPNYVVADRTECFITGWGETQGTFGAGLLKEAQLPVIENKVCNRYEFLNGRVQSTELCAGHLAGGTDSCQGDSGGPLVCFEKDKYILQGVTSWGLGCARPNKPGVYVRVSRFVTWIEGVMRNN
Chain of Kallikrein-4 (Homo sapiens) (Q9Y5K2 whole entry): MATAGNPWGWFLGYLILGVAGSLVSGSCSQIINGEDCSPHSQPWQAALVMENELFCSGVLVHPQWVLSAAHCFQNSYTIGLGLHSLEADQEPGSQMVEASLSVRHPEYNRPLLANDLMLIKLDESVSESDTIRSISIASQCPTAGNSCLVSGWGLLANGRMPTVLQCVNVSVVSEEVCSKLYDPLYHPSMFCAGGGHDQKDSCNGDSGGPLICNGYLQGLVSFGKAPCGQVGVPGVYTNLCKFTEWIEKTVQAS

SMILES | inhibition [1] [%] | IC50 [2] [µM] | inhibition [3] [%] | inhibition [4] [%] | inhibition [5] [%] | inhibition [6] [%] | IC50 [7] [µM] | inhibition [8] [%] | inhibition [9] [%] | inhibition [10] [%] | inhibition [11] [%] | inhibition [12] [%]
Cc1ccc2ccc(C(=O)Nc3ccc(CN)cc3)c(O)c2c1 | 9 | 49.4 | 8 | 0 | 6 | 4 | 6.7 | 0 | 27 | 88 | 10 | 31
Cl.NCc1ccc(NC(=O)c2ccc3ccccc3c2O)cc1 | 18 | 21.3 | 30 | 22 | 14 | 11 | 10.2 | 29 | 30 | 80 | 10 | 56
Cl.NCc1ccc(NC(=O)c2cc3ccccc3cc2O)cc1 | 6 | 5.1 | 4 | 4 | 2 | 5 | 7.4 | 8 | 25 | 45 | 5 | 40
Cc1ccc(C(=O)Nc2ccc(CN)cc2)c(O)c1.Cl | 0 | 26.3 | 0 | 5 | 0 | 3 | 9.2 | 0 | 32 | 39 | 0 | 5

Now from value to compound:

inhibition [1] [%] | IC50 [2] [µM] | inhibition [3] [%] | inhibition [4] [%] | inhibition [5] [%] | inhibition [6] [%] | IC50 [7] [µM] | inhibition [8] [%] | inhibition [9] [%] | inhibition [10] [%] | inhibition [11] [%] | inhibition [12] [%] | SMILES
6 | 8.4 | 15 | 24 | 45 | 12 | 4.8 | 13 | 1 | 75 | 13 | 12 | CC(C)c1ccc(C(=O)Nc2ccc(CN)cc2)c(O)c1
11 | 38.6 | 5 | 35 | 0 | 1.5 | 21.3 | 0 | 20 | 56 | 11 | 13 | CC(C)(C)c1ccc(O)c(C(=O)Nc2ccc(CN)cc2)c1.Cl
10 | 16.1 | 14 | 31 | 3 | 16 | 3.3 | 37 | 28 | 0 | 3 | 70 | COc1ccc2c(O)c(C(=O)Nc3ccc(CN)cc3)ccc2c1
